Consider one molecule from ChEMBL document CHEMBL1649306, “Arylimidamide DB766, a potential chemotherapeutic candidate for Chagas' disease treatment” (Antimicrob Agents Chemother, 2010).

For series [1], the system named is Mus musculus. The experiment in a line: Hepatotoxicity against Swiss-Webster mouse assessed as GPT at 100 mg/kg/day measured after 14 days postinfection. The format is toxicity, organism-based. The settings on record: in vivo, 336 h.
Series [2] has as its system Trypanosoma cruzi. Put plainly: Antitrypanosomal activity against Trypanosoma cruzi Y bloodstream forms infected in Swiss-Webster mouse assessed as decrease in parasite load at 50 mg/kg/day, ip administered 8 days postinfection measured on day 2. Format: functional. Set-up: scale not given: the % may be the effect or the level left. The settings on record: route intraperitoneal. In a few lines:
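Two-day regimen in male Swiss mice infected i.p. with 10^4 Y-strain bloodstream forms: i.p. doses (0.2 ml) at 5 and 8 dpi. Circulating parasites quantified at the 8 dpi peak by Pizzi-Brener method; reduction versus infected untreated mice; n ≥ 6 per group.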

For series [3], the system named is Trypanosoma cruzi. The experiment in a line: Antitrypanosomal activity against Trypanosoma cruzi Columbian bloodstream forms infected in C3H mouse assessed as decrease in parasite-induced cardiac inflammation at 100 mg/kg/day, ip administered 5 days postinfection for 10 consecutive days measured after 43 days. Format: functional, Heart. Further details: scale not given: the % may be the effect or the level left. Conditions: route intraperitoneal. An outline of the steps: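 Male C3H/He mice infected i.p. with 5 × 10^3 Colombian strain bloodstream forms, given 100 mg/kg/day i.p. daily for 10 days. At 43 dpi, H&E-stained 3 μm heart sections scored for amastigote nests and infiltrates (>10 mononuclear cells) over at least 100 fields. Three sections each from at least three mice.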

The test system of series [4] is Trypanosoma cruzi. Put plainly: Antitrypanosomal activity against Trypanosoma cruzi 762 epimastigotes after 24 hrs by light microscopy. The format is functional, organism-based. Conditions: Trypanosoma cruzi, 762, 24 h. In a few lines: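 Epimastigotes from 5-day exponential cultures, 5 × 10^6 parasites/ml in LIT medium, incubated at 28°C up to 96 h with DB766 0 to 32 μM or Bz 0 to 250 μM. Counted daily in a Neubauer chamber. IC50 averaged from at least three determinations in duplicate.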

Series [5] concerns Mus musculus. Put plainly: Toxicity in female Swiss-Webster mouse assessed as mortality at cumulative dose of 200 mg/kg, ip measured after 48 hrs. Conditions: in vivo. Further details: dose 200 mg/kg, route intraperitoneal. Format: organism-based. In a few lines:
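Uninfected 8–10-week-old female and male Swiss Webster and C3H/He (H-2k) mice injected i.p. on day 1 every 2 h with escalating doses: 5, 15, 30, 50 and 100 mg/kg (cumulative 20, 50, 100, 200 mg/kg). Toxic and subtoxic signs inspected on days 2–3 per OECD guidelines; tolerated dose set at 48 h.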

The subject of series [6] is Trypanosoma cruzi. The experiment in a line: Antitrypanosomal activity against Trypanosoma cruzi Y infected in Swiss-Webster mouse assessed as decrease in parasite load at 100 mg/kg/day, ip administered 5 days post-infection for 10 consecutive days measured on day 120. Conditions: route intraperitoneal. The format is functional. In a few lines: (§1)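 Male Swiss mice infected i.p. with 10^4 Y strain bloodstream forms. Given 0.2 ml i.p. at 5 and 8 dpi, or daily for 10 days from 5 dpi; reference drug given by gavage. Parasitemia measured by the Pizzi-Brener method, cumulative mortality checked daily to 120 dpi, n ≥ 6 per group.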

The test system of series [7] is Trypanosoma cruzi. The experiment in a line: Antitrypanosomal activity against Trypanosoma cruzi Y bloodstream forms infected in Swiss mouse cardiomyocytes assessed as parasite crista dilation at 10 ug/ml after 24 hrs by transmission electron microscopy. Format: functional, organism-based.
Series [8] concerns Trypanosoma cruzi. The experiment in a line: Antitrypanosomal activity against Trypanosoma cruzi Y bloodstream forms infected in Swiss-Webster mouse assessed as reduction in parasite-induced weight loss in mouse at 25 mg/kg/day, ip administered 5 days postinfection for 10 consecutive days measured on day 120. The format is functional, organism-based. An outline of the steps: (§2)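 Body weight of infected, treated mice followed from 0 to 120 dpi.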

The test system of series [9] is Trypanosoma cruzi. The experiment in a line: Antitrypanosomal activity against Trypanosoma cruzi Columbian bloodstream forms infected in C3H mouse assessed as reduction in parasite-induced weight loss at 50 mg/kg/day, ip administered 5 days postinfection for 10 consecutive days measured after 120 days. Format: functional, organism-based. An outline of the steps: as §2

Series [10] relates to Trypanosoma cruzi. Put plainly: Antitrypanosomal activity against Trypanosoma cruzi Columbian bloodstream forms infected in C3H mouse assessed as decrease in parasite load at 100 mg/kg/day, ip administered 5 days postinfection for 10 consecutive days measured after 41days post infection. Format: functional, organism-based. An outline of the steps:
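C3H/He mice infected i.p. with 10^3 or 5 × 10^3 Colombian strain bloodstream forms. Treated daily for 10 days with 0.1 ml i.p. or by gavage, reference drug given by gavage. Parasitemia measured by the Pizzi-Brener method; n ≥ 6 parasitemic mice per group.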

The subject of series [11] is Mus musculus. Put plainly: Toxicity in […](H-2k) mouse assessed as effect on GPT level at 100 mg/kg/day, po. Conditions: in vivo. Set-up: route oral. The format is organism-based.
In series [12] the test system is Mus musculus. The experiment in a line: Cardiotoxicity in […] mouse assessed as effect on heart rate level at 100 mg/kg/day, ip. The format is toxicity, organism-based. Set-up: route intraperitoneal. The settings on record: in vivo. In a few lines:
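Colombian strain, 5 × 10³ bloodstream forms i.p. into male C3H/He mice; 100 mg/kg/day given i.p. or by gavage (0.1 ml) daily for 10 doses from parasitemia onset. Mice sedated with diazepam (20 mg/kg i.p.), supine; eight-lead ECG from subcutaneous limb needle electrodes plus precordial lead II. Signal-averaged ECG; heart rate as beats per minute.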

For series [13], the system named is Trypanosoma cruzi. The experiment in a line: Antitrypanosomal activity against bloodstream forms of Trypanosoma cruzi CL after 24 hrs by light microscopy in presence of 50% mouse blood. The format is functional, organism-based. In a few lines: (§3)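 Bloodstream trypomastigotes kept at 4°C for 24 h in freshly isolated 50% mouse blood with serial dilutions (up to 32 μM). Motile live parasites counted in a Neubauer chamber by light microscopy; IC50 calculated as concentration reducing parasite number by 50%.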

In series [14] the test system is Trypanosoma cruzi. The experiment in a line: Antitrypanosomal activity against Trypanosoma cruzi Y bloodstream forms infected in Swiss-Webster mouse assessed as decrease in parasitemia at 100 mg/kg/day, ip administered 8 days postinfection measured on day 120. Format: functional. The settings on record: route intraperitoneal. In a few lines: as §1
Series [15] relates to Trypanosoma cruzi. The experiment in a line: Antitrypanosomal activity against Trypanosoma cruzi Y amastigotes infected in Swiss-Webster CM cells assessed as parasite DNA to host cell nucleus ratio at 10 ug/ml after 1 hr by fluorescence and transmission electron microscopy analysis. The format is functional.
Series [16] concerns Trypanosoma cruzi. The experiment in a line: Antitrypanosomal activity against bloodstream forms of Trypanosoma cruzi Y after 2 hrs by light microscopy in presence of 96% mouse blood. The format is functional, organism-based. In a few lines: (§4)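 Bloodstream trypomastigotes held at 4°C in freshly isolated mouse blood (96%) with serial dilutions up to 32 μM. Live motile parasites counted by light microscopy in a Neubauer chamber, giving an IC50 for each exposure time.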

The subject of series [17] is Trypanosoma cruzi. The experiment in a line: Antitrypanosomal activity against Trypanosoma cruzi Columbian bloodstream forms infected in C3H mouse assessed as decrease in parasite load in 50 mg/kg/day, po administered 5 days postinfection for 10 consecutive days measured after 120 days. Format: functional, organism-based.
Series [18] deals with Trypanosoma cruzi. Put plainly: Antitrypanosomal activity against Trypanosoma cruzi Y bloodstream forms infected in Swiss-Webster mouse assessed as reduction in parasite-induced weight loss in mouse at 50 mg/kg/day, ip administered 5 days postinfection for 10 consecutive days measured on day 120. Format: functional, organism-based. An outline of the steps:
as §2

Series [19] deals with Trypanosoma cruzi. Put plainly: Antitrypanosomal activity against Trypanosoma cruzi Columbian bloodstream forms infected in C3H mouse assessed as decrease in parasite load at 50 mg/kg/day, ip administered 21 days postinfection measured on day 45. Format: functional, organism-based. In a few lines:
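C3H/He mice infected i.p. with 10^2 Colombian strain bloodstream forms. Treatment started at parasitemia onset (21 dpi) with daily doses for 10 treatments, 0.1 ml i.p. Parasitemia measured by the Pizzi-Brener method; n ≥ 6 parasitemic mice per group.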

Series [20] has as its system Trypanosoma cruzi. Put plainly: Antitrypanosomal activity against bloodstream forms of Trypanosoma cruzi Y after 24 hrs by light microscopy in presence of 96% mouse blood. Format: functional, organism-based. In a few lines: as §4
Series [21] deals with Trypanosoma cruzi. Put plainly: Antitrypanosomal activity against Trypanosoma cruzi Y bloodstream forms infected in Swiss-Webster mouse assessed as decrease in parasite load at 25 mg/kg/day, ip administered 8 days postinfection measured on day 2. Format: functional. Set-up: scale not given: the % may be the effect or the level left. The settings on record: route intraperitoneal. An outline of the steps:
as §1

Series [22] concerns Trypanosoma cruzi. The experiment in a line: Antitrypanosomal activity against bloodstream forms of Trypanosoma cruzi Y after 24 hrs by light microscopy in presence of 50% mouse blood. The format is functional, organism-based. In a few lines: as §3

What is called IC50 is the point on the concentration scale where inhibition reaches its midpoint. As usually defined, the IC90 is the concentration needed for an effect of 90%. As a reminder, the inhibition in vivo is the share of the control response that was lost under treatment.

Structures are written as SMILES. The source made the active and inactive calls. The calls are words filed in the database; no cut-off is given here.

In the case of `CC(C)Oc1cc(NC(=N)c2ccccn2)ccc1-c1ccc(-c2ccc(NC(=N)c3ccccn3)cc2OC(C)C)o1`, the Activity result in the series with Mus musculus [1] was “Non-toxic”; with Trypanosoma cruzi [2] it was 88%; with Trypanosoma cruzi [3], 75%; in the series with Mus musculus [5], “Non-toxic”; in the series on Mus musculus [11] it was “Non-toxic”; with Mus musculus [12], “Toxic”. For the same molecule, in the series with Trypanosoma cruzi [21], the Activity amounted to 78%. Moreover, the IC50 with Trypanosoma cruzi [4] is 60 nM; with Trypanosoma cruzi [13], 710 nM; in the series with Trypanosoma cruzi [16], 560 nM; in the series with Trypanosoma cruzi [20], 60 nM; in the series on Trypanosoma cruzi [22], 710 nM. The molecule further displayed an IC90 with Trypanosoma cruzi [4] of 180 nM. The inhibition in vivo at 100 mg/kg/day is > 98% with Trypanosoma cruzi [6] and > 99% with Trypanosoma cruzi [14]. The outcome in the series with Trypanosoma cruzi [7], in the series with Trypanosoma cruzi [9] and with Trypanosoma cruzi [10] was Active. In addition, the outcome in the series with Trypanosoma cruzi [8], in the series with Trypanosoma cruzi [17], in the series on Trypanosoma cruzi [18] and in the series on Trypanosoma cruzi [19] was inactive. Besides, in the series with Trypanosoma cruzi [15], the Ratio stood at 2.1.
